Assay results from ChEMBL document CHEMBL1127362, “Synthesis and pharmacological evaluation of isoindolo[1,2-b]quinazolinone and isoindolo[2,1-a]benzimidazole derivatives related to the antitumor agent batracylin” (J Med Chem, 1994).

Columns and labels:
[1] = system: CCRF-CEM; test: Tested for the inhibitory activity against CCRF CEM T- cell leukemia cells; assay type: functional, cell-based; conditions: Homo sapiens
Method in brief: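 MTT microtiter tetrazolium assay; CCRF CEM cells seeded at 30 000 cells/well and allowed to attach. Each dose tested in four replicate plates, each with eight DMSO-only control wells.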

[2] = species: Rattus norvegicus; test: Nuclear count minus the highest cytoplasmic count determined in rat hepatocytes for each cell; assay type: functional, Hepatocyte
Method in brief: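 Hepatocytes isolated from F-344 rats (220–300 g), ~5 × 10⁶ cells seeded on coverslips; after 2 h washed, refed with serum-free Williams medium E and exposed together to 10 μCi/mL tritiated thymidine (50–90 Ci/mmol) plus compound in DMSO. Autoradiography after 18–20 h; 20 cells counted per slide, triplicate per concentration, mean ± SD of two experiments. Positive requires net grains >0 with dose response.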

[3] = system: DNA topoisomerase II (Bos taurus); test: Relative potency to cause 90% of topoisomerase II-mediated cleavage of liner 8.4-kb YEPG DNA

| SMILES | IC50 [1] | Relative activity [3] | Net grain counts [2] |
| --- | --- | --- | --- |
| Nc1ccc2c(c1)CN1C(=O)c3ccccc3C1=N2 [DANIQUIDONE] | 14 µM |  | 93.1 |
| COc1cc([C@@H]2c3cc4c(cc3[C@@H](O[C@@H]3O[C@@H]5CO[C@@H](C)O[C@H]5[C@H](O)[C@H]3O)[C@H]3COC(=O)[C@H]23)OCO4)cc(OC)c1O [ETOPOSIDE] | 0.002 µM |  | -7.5 |
| Cc1cccc(N2C(=O)c3ccccc3C2=O)c1[N+](=O)[O-] | > 200 µM | 0 | -4.1 |
| COc1ccc2nc3n(c2c1)C(=O)c1ccccc1-3 | > 200 µM | 0 | -3.6 |
| O=C1c2ccccc2-c2nc3ccc(O)cc3n21 | > 200 µM | 0 |  |
| O=C1c2ccccc2-c2nc3ccncc3n21 | > 200 µM | 0 | -10.5 |
| COc1ccc(N)c(N2C(=O)c3ccccc3C2=O)c1 | > 200 µM | 0 | -8.9 |

More lines, main results first:

| IC50 [1] | Relative activity [3] | SMILES | Net grain counts [2] |
| --- | --- | --- | --- |
| > 200 µM | 0 | Nc1ccc2nc3n(c2c1)C(=O)c1ccccc1-3 | -4.4 |
| > 150 µM | 0 | O=C1c2ccccc2C2=Nc3ccc([N+](=O)[O-])cc3CN12 | 10.5 |
| 71 µM | 0 | Cc1cccc(N)c1N1C(=O)c2ccccc2C1=O | -8.7 |
| > 200 µM | 0 | Cc1cccc2nc3n(c12)C(=O)c1ccccc1-3 | -3.7 |
| 68 µM | 0 | O=C1c2ccccc2-c2nc3ccccc3n21 | -7.4 |
| 102 µM | 0.1 | O=C1c2ccccc2C2=Nc3ccncc3CN12 | -5.2 |
| > 200 µM | 0 | Cc1cccc2c1nc1n2C(=O)c2ccccc2-1 | -3.5 |
| 60 µM | 1 | O=C1c2ccccc2C2=Nc3ccccc3CN12 | -4.5 |
